A selection: hits, their analogues and other compounds. The true share with any hit is near 1.4%.
PG9 Ab binder = binds the HIV-1 gp120 antibody PG9; TR-FRET gp120-PG9 antibody binding; inhibition, % at 6.7 µM; 0.43% of 360,000 active; in the data active means inhibition above about 8.5%
NR2E3 ag-1 = NR2E3 (human) agonism. Q9Y5X4. GST-NR2E3/biotin-RetCOR TR-FRET, 1536-well. inhibition of corepressor binding, % at 4.78 µM. 0.12% of 320,000 active;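 active means percent inhibition above the cutoff of mean plus 3 SD of all tested compounds, set per screening campaign, cut at about 20% in these data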
Target sequence (Q9Y5X4 whole entry, looked up): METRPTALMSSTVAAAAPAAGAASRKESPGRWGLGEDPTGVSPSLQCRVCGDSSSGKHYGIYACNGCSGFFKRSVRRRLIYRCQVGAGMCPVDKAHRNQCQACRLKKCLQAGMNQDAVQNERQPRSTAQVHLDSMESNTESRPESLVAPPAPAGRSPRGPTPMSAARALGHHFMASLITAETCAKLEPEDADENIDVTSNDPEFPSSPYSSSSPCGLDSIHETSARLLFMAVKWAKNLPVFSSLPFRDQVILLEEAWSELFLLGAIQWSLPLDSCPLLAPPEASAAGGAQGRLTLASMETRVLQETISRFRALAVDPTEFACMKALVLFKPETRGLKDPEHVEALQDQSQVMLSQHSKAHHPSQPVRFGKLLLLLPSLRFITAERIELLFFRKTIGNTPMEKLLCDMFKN
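Material: NR2E3–RetCOR corepressor complex | Quantity: 1.35 nM GST-tagged NR2E3 final | Schedule: 5 h at 4 °C | Replication: Singlicate compound wells | Reagent: RetCOR corepressor, biotinylated, 7 nM | Controls: Biotin wells as high control, 0.6% DMSO wells as low control | Signal: TR-FRET, Eu(K)-anti-GST donor, streptavidin-D2 acceptor, ex 340, em 617/671 nm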
NR1D1 modulator = Rev-erb alpha (human) modulation; P20393; Rev-erbα–FITC-DNA binding, fluorescence polarization, 90 min; activity, % at 10 µM; 0.79% of 370,000 active; AID 1259318;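 active means activity above about 14%, limit read from the data; passing the limit was not always enough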
NR2E3 ag-2 = activates human NR2E3 receptor. 0.35% of 360,000 active. AID 602229. CHO-S Gal4-NCOR/VP16-NR2E3 two-hybrid, luciferase. inhibition of corepressor binding, % at 3.98 µM. Q9Y5X4;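 active means inhibition above the mean of all tested compounds plus 3 SD, cut at about 70% in these data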;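 further: higher means lower luciferase signal from less NR2E3 corepressor binding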
PG9 binder conf = confirmation of small molecules binding HIV-1 gp120 antibody PG9; shares compounds with PG9 Ab binder; TR-FRET PG9 antibody binding, biochemical; inhibition, % at 6.7 µM; 90% of 1,500 active; in the data active means inhibition above about 9%
PGV04 counter = PGV04 control antibody binding, counter-screen; shares compounds with PG9 Ab binder; TR-FRET PGV04 antibody-gp120 binding, biochemical; inhibition, % at 6.7 µM; 95% of 1,500 active; AID 651604; in the data active means inhibition above about 9.5%
PG9 bind DR = PG9 antibody binding, dose response; shares compounds with PG9 Ab binder; TR-FRET PG9 antibody-gp120 binding inhibition; IC50, µM; 95 tested, under 10 active; in the data active means IC50 below about 10 µM
PGV04 binding DR = PGV04 binding, dose response counter-screen; TR-FRET binding to control antibody PGV04; IC50, µM; 20% of 95 active; shares compounds with PG9 Ab binder
PG126 DR counter = binds control antibody PG126 in PG9 counter-screen | IC50, µM | 20% of 95 active | shares compounds with PG9 Ab binder | TR-FRET binding to antibody PG126, counterscreen
A number is an active result; – = inactive; · = no result shown. Unless noted, no stated cut-off is given here; in the data, active means IC50 below about 9 µM; inactive means the rest.

SMILES	PG9 Ab binder	NR2E3 ag-1	NR1D1 modulator	NR2E3 ag-2	PG9 binder conf	PGV04 counter	others
O=C(NC(=S)Nc1cccc(NC(=S)NC(=O)c2ccccc2)c1)c1ccccc1	12.2	·	–	–	–	14.3
CC1CCN(c2c([N+](=O)[O-])c(=O)n(-c3ccccc3)c3ccccc23)CC1	–	–	–	–	·	·
Cc1noc(C)c1C(=O)Nc1sc2c(c1C(N)=O)CCC2	12.1	–	–	–	–	17.5
CCOC(=O)CC(=O)CSc1nc2ccc(C)cc2cc1C#N	–	–	–	–	·	·
O=C(COc1ccccc1O)Nc1ccccc1Cl	–	–	–	–	·	·
COCCN1CCC(CO)C1 (centres undefined)	10.3	·	–	–	–	10.8
CC(NC=O)c1nc2ccccc2n1CCc1ccccc1 (centres undefined)	–	–	–	–	·	·
Cc1ccccc1NC(=O)Cc1nc(COC(=O)c2cc(Br)ccc2O)cs1	–	–	–	–	·	·
O=C(Cn1nnc(-c2ccccc2Cl)n1)NCc1ccc2c(c1)OCO2	10.5	–	–	–	11.5	14.2
O=c1[nH]c(SCc2nc3ccccc3c(=O)n2-c2ccccc2)nc2ccccc12	13.0	–	–	–	21.7	27.5
CC1(C)Cc2c(C#N)c(SCC(=O)c3ccccc3)nc(N3CCOCC3)c2CO1	41.5	–	–	–	9.3	86.0
Cc1ccc(CCNS(=O)(=O)c2cc3c(cc2Cl)NC(=O)CO3)cc1	–	–	–	–	·	·
CCc1ccc(Nc2n[n+](-c3ccccc3)c(-c3ccc(OC)c(Br)c3)s2)cc1	–	–	–	–	·	·
CCOC(=O)c1sc(NC(=O)CSc2nc3c(cc2C#N)CCCCCC3)c(C#N)c1C	–	–	–	–	·	·
COc1ccccc1-c1c(-c2ccc(O)cc2O)n[nH]c1C(F)(F)F	–	–	–	–	·	·
Cn1ncc(Cl)c1C(=O)Nc1sc2c(c1C(N)=O)CCC2	8.7	–	–	–	11.9	28.6
Cc1ccc(Sc2c(O)c3ccccc3n(C)c2=O)cc1	13.7	·	–	–	16.8	24.2
CSCCC(NC(=O)c1ccccc1)C(=O)NCCc1ccccc1 (centres undefined)	–	–	–	–	·	·
CC1CCCN(CCOc2cccc(Oc3ccccc3)c2)C1 (centres undefined)	–	–	–	–	·	·
O=C(NC[C@@H]1CCCO1)c1cccc2c1C(=O)c1ccc(N3CCOCC3)cc1S2(=O)=O	–	·	–	–	·	·
COc1ccc(-c2nc3ccc(C(=O)NCC(OC)OC)cc3nc2-c2ccc(OC)c(OC)c2)cc1OC	–	–	–	–	·	·
Cn1c(=O)n(-c2ccccc2)c(=O)c2c3c(sc21)COC(C)(C)C3	–	–	–	–	·	·
O=C(CSc1nc2ccccc2c(=O)n1Cc1ccc(Cl)cc1)NCc1cccs1	16.6	–	–	–	21.1	30.1
O=c1ccnc(NCCc2ccccc2)[nH]1	–	–	–	–	·	·
COC(=O)c1sc(NC(=O)COc2ccccc2C)nc1C	11.4	–	–	–	19.6	27.7
SMILES	PG9 Ab binder	NR2E3 ag-1	NR1D1 modulator	NR2E3 ag-2	PG9 binder conf	PGV04 counter	others
N#Cc1cc2c(nc1SCC(=O)Nc1sc3c(c1C#N)CCC3)CCCC2	–	–	–	–	·	·
O=C(C=CC=Cc1ccccc1)c1ccc([N+](=O)[O-])cc1	–	·	–	–	·	·
COc1cccc(OC)c1C(=O)Nc1ccc(C(=O)NCc2ccccc2)cc1	9.6	–	–	–	12.2	16.8
CC(=O)c1nn(-c2cccc(Br)c2)cc1C(=O)c1ccccc1	13.3	–	–	–	20.2	24.5
COc1ccc(-c2cc(C)no2)cc1S(=O)(=O)N1CC(=O)Nc2ccccc21	–	–	–	–	·	·
O=C(Nc1scc(-c2ccccc2)c1C(=O)O)c1ccco1	–	–	–	–	·	·
c1ccc(-c2nccc(-c3ccc(-n4cnc5ccccc54)cc3)n2)cc1	15.2	–	–	–	19.4	14.2	PG9 bind DR=–;PGV04 binding DR=–;PG126 DR counter=–
O=C(c1ccc(Cl)cc1)c1cnc(-c2ccccc2)s1	–	·	–	–	·	·
COc1cccc(NC(=O)Cn2c3ccc(OC)cc3c3nc4n(c(=O)c32)CCS4)c1	14.0	–	–	–	31.4	25.0	PG9 bind DR=–;PGV04 binding DR=8.95;PG126 DR counter=–
CCN(CC)c1ccc(C(=O)NNC(=O)CCl)cc1	–	–	–	–	·	·
O=c1c2c3nc4ccccc4nc3n(CC3CCCO3)c2ncn1CCc1ccccc1 (centres undefined)	–	–	–	–	·	·
O=C(CN(C(=O)CNC(=O)c1cccs1)c1ccccc1F)NC1CCCC1	–	–	–	–	·	·
O=C(NCCN1Cc2ccccc2C1=O)c1cccs1	50.0	–	–	–	10.1	11.2
Cc1nc2c(sc3nc(N4CCOCC4)c4c(c32)CC(C)(C)OC4)c(-c2ccccc2)c1C(=O)O	15.6	–	–	–	25.6	32.0
CCOc1ccc(C(=O)OCC(=O)NCCNC(=O)COC(=O)c2ccc(OCC)cc2)cc1	9.1	–	–	–	14.0	17.4
CCC(C(=O)NC1CCCCC1)n1c2ccccc2c2nc(=O)cc(C)n21 (centres undefined)	16.4	–	–	–	–	9.5
Cc1cc(SCC(=O)c2cccs2)nc2c(C)cccc12	–	–	–	–	·	·
Cc1ccc2nc(-c3ccc(NC(=O)CSc4nccc(=O)[nH]4)cc3)sc2c1	12.1	–	–	–	10.7	35.8
Cc1ccc(-c2n[nH]c(=S)n2-c2ccccc2)cc1	–	–	–	–	·	·
CCOc1ccccc1C1c2cc3c(cc2OC(C)(N2CCCC2)C1C)OCO3 (centres undefined)	–	–	–	–	·	·
CCn1c(CNC(=O)c2ccccc2Cl)cc2ccccc21	10.4	–	–	–	24.1	35.4
Cc1c(Br)c(O)c(Br)c2sc(=O)oc12	17.8	–	–	–	11.2	20.6
O=C(COC(=O)/C=C/c1ccc(S(=O)(=O)N2CCOCC2)cc1)Nc1ccc(F)c(F)c1F	–	·	–	–	·	·
O=C(CSc1nc2ccccc2c(=O)[nH]1)NCc1ccc(Cl)cc1	12.3	–	–	–	24.1	27.4
Cc1ccc(-c2c(C(=O)Nc3ccccc3C)c(C)[nH]c(=S)c2C#N)o1	14.8	–	–	–	10.8	11.2
O=C(CN1CCN(c2ccccc2)CC1)N1CCN(c2ccccc2)CC1	–	–	–	–	·	·
O=C(CCN1C(=O)COc2ccccc21)NCc1cccnc1	–	–	–	–	·	·
CS(=O)(=O)n1nc(-c2ccc(Cl)cc2)nc1N	–	–	–	–	·	·
COc1ccc(Cn2c(=O)[nH]c3cc(C(=O)NCc4ccc5c(c4)OCO5)ccc3c2=O)cc1	9.1	–	·	–	13.8	17.8

Screens as filed in PubChem.
